As usually defined, the ED50 is the dose that gives a 50% effect, or the effect in half of the subjects. A word on the Ki: it is the equilibrium dissociation constant of an inhibitor or competing ligand from its target. The term pKi denotes −log10 of the Ki, conventionally taken in molar units.

Series [1] concerns Rattus norvegicus. Nature of the series: Reduction of haloperidol-induced catalepsy in orally dosed Sprague-Dawley rat. The following applies: po. The format is functional. In outline:
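Male Sprague–Dawley rats (225–275 g) were given haloperidol 1 mg/kg, with bar tests every 30 min (1 cm bar, 10 cm high, 120 s maximum). After a stable cataleptic baseline at about 3 h, compound or vehicle was dosed by oral gavage. The bar test was repeated every 30 min for 2 h. Data were analyzed by one-way ANOVA with Dunnett's test.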

The test system of series [2] is Mus musculus. Nature of the series: Reduction of haloperidol-induced catalepsy in orally dosed CD1 mouse. The class given is functional. The following applies: CD1, po. In outline: (§1)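 Male CD-1 mice (25–30 g) received haloperidol 3 mg/kg sc. Bar test used a 4.5 cm high, 1 cm bar with a 120 s cutoff, measured every 30 min. Once baseline catalepsy was stable (about 3 h), compound or vehicle was given by oral gavage. Catalepsy was then scored every 30 min for 2 h. Analysis was one-way ANOVA with Dunnett's post hoc test.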

Series [3] has as its target Adenosine receptor A2a (Rattus norvegicus, UniProt P30543). Nature of the series: Displacement of [3H]ZM241385 from adenosine A2A receptor in rat brain membrane. The class given is cell membranes. (In a radioligand displacement assay an active substance lowers the binding of a labelled ligand.)
Series [4] has as its target T1, Adenosine receptor A1 (Rattus norvegicus, UniProt P25099).
T1 sequence (P25099 whole entry): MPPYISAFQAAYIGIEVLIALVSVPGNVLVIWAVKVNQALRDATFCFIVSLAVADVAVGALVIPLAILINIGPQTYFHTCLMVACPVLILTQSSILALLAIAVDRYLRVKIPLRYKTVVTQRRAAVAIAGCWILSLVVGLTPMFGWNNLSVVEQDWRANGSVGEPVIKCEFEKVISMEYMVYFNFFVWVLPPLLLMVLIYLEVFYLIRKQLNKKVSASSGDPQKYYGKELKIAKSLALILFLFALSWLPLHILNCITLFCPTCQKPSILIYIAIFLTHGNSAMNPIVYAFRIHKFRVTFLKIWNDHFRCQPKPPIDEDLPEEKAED
Nature of the series: Displacement of [3h]DPCPX from adenosine A receptor in rat cerebral cortex membrane.

Series [5] in a line: Metabolic stability in rat liver microsomes at 2 uM after 15 mins. The class given is ADME, Microsome. The following applies: read-out: Stability. In outline: (§2)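 Test compound at 2 μM final was incubated at 37 °C with shaking in Sprague–Dawley rat liver microsomes in 66 mM potassium phosphate pH 7.4. An NADP+/glucose-6-phosphate/MgCl2/G6P dehydrogenase regenerating system was present. Aliquots taken at 0, 15, 30 and 60 min were quenched in acetonitrile containing DPCPX internal standard. Percent parent remaining was measured by LC/MS.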
For orientation: Liver microsomes are a subcellular fraction often used to study metabolism.

Series [6] is described as follows: Metabolic stability in rat liver microsome at 2 uM after 30 mins. The class given is ADME. The following applies: liver microsomes, read-out: Stability. In outline: as §2
Series [7] can be described thus: Metabolic stability in rat liver microsome at 2 uM after 60 mins. The class given is ADME. Conditions: liver microsomes, read-out: Stability. In outline:
as §2

For series [8], the system named is Mus musculus. Nature of the series: Reduction of haloperidol-induced catalepsy in CD1 mouse within 30 mins at 3 mg/kg, po. The arrangement: scale not given: the % may be the effect or the level left. The class given is functional. In outline: as §1

pKi: −log10 of the molar value. Where only a bound is given, the exact number is not on record here.

Chain of Adenosine receptor A2a (P30543 whole entry): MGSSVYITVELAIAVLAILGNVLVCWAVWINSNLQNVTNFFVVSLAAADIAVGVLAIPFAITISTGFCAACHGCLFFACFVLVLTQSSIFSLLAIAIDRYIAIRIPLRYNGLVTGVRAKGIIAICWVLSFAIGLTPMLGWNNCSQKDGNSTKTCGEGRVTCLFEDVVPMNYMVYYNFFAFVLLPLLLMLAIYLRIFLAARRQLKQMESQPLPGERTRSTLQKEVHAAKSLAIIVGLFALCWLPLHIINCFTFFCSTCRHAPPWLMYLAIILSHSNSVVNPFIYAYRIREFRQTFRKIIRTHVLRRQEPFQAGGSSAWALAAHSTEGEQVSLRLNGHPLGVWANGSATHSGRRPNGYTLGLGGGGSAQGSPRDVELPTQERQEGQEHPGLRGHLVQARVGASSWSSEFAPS

Take `Nc1nc(NC[C@H]2CCCN2Cc2c(F)cccc2F)nc2nc(-c3ccco3)nn12`: the ED50 in series [1] and in series [2] was 10 mg/kg each time. Moreover, the Ki was 3.6 nM (antagonist) in series [3] and 427 nM (antagonist) in series [4].
Turning to `Cn1nc(C(F)(F)F)c(CN2CCN(c3nc(N)n4nc(-c5ccco5)nc4n3)CC2)c1Cl`, the ED50 in series [1] and in series [2] was 3 mg/kg in each case. Further, in series [5], the remaining at 0.25 h, 2 µM was determined as 14%.
As to `Nc1nc(N2CCN3CCC[C@@H]3C2)nc2nc(-c3ccco3)nn12`, the inhibitory constant (Ki) in series [3] is recorded as 30 nM (antagonist). The remaining at 0.5 h, 2 µM in series [6] was determined as 75%. This compound gave a negative-log Ki (pKi) in series [4] of 5.92. Besides, in series [5], the remaining at 0.25 h, 2 µM was found to be 67%. In addition, the remaining at 1 h, 2 µM in series [7] came out at 61%.
The like results for `Nc1nc(N2CCN3CCC[C@H]3C2)nc2nc(-c3ccco3)nn12` were, in that order, 46 nM (antagonist), 54%, under 6.30, 69% and 36%.
For `Nc1nc(N2CCN3C[C@@H](COc4ccc5ncccc5c4)CC[C@H]3C2)nc2nc(-c3ccco3)nn12` the same measures were 0.6 nM (antagonist), 25%, 5.46, 42% and 16%.
Take `Nc1nc(N2CCN3[C@@H](CO)CCC[C@H]3C2)nc2nc(-c3ccco3)nn12` (racemic): the Ki in series [3] is recorded as 3 nM (antagonist). The compound also gave a pKi in series [4] of 5.89.
The like results for `Nc1nc(N2CCN3C[C@H](COc4ccccc4)CC[C@H]3C2)nc2nc(-c3ccco3)nn12` (racemic) were, in that order, 53 nM (antagonist) and under 6.30.
For `Nc1nc(N2CCN3C[C@H](CO)CC[C@H]3C2)nc2nc(-c3ccco3)nn12` (racemic) the same measures were 71 nM (antagonist) and 5.21.
`Nc1nc(N2CCN3[C@@H](CO)CCC[C@H]3C2)cc2nc(-c3ccco3)nn12` (racemic): in series [3], the Ki is 110 nM (antagonist). For the same compound, the pKi in series [4] is under 6.30.
For `Nc1nc(N2CCN3CCCCC3C2)cc2nc(-c3ccco3)nn12` (racemic) the same measures were 140 nM (antagonist) and under 6.30.
On to `Nc1nc(NC[C@@H]2CC[C@@H]3CN(c4ncccn4)CCN3C2)nc2nc(-c3ccco3)nn12` (racemic), for which the Ki in series [3] is 0.3 nM (antagonist). Also, the remaining at 0.5 h, 2 µM in series [6] came out at 65%. Besides, the pKi in series [4] is 5.80. Besides, the remaining at 0.25 h, 2 µM in series [5] is 89%. For the same compound, the remaining at 1 h, 2 µM in series [7] was 43%.
`Nc1nc(N2CCN3C[C@@H](COc4ccccc4)CC[C@H]3C2)nc2nc(-c3ccco3)nn12` (racemic): in series [3], the Ki was 21 nM (antagonist). Further, in series [4], the pKi was under 6.30.
Consider `COc1ccc(OC[C@H]2CC[C@H]3CN(c4nc(N)n5nc(-c6ccco6)nc5n4)CCN3C2)cc1` (racemic), for which the Ki in series [3] was 35 nM (antagonist). This compound also gave a pKi in series [4] of under 6.30.
Regarding `Nc1nc(N2CCN3C[C@@H](COc4ccccc4F)CC[C@H]3C2)nc2nc(-c3ccco3)nn12` (racemic), the inhibition constant Ki in series [3] was 0.9 nM (antagonist). The compound further showed a pKi in series [4] of under 6.30.
On to `Nc1nc(N2CCN3C[C@@H](COc4ccc(F)cc4)CC[C@H]3C2)nc2nc(-c3ccco3)nn12` (racemic), for which, in series [3], the inhibition constant Ki is listed as 4 nM (antagonist). In series [4], this compound had a pKi of under 6.30.
For the compound `Nc1nc(N2CCN3C[C@@H](CO)CC[C@H]3C2)cc2nc(-c3ccco3)nn12` (racemic), the inhibitory constant (Ki) in series [3] is recorded as 96 nM (antagonist). Besides, the Activity in series [8] is recorded as over 50%. In addition, in series [6], the remaining at 0.5 h, 2 µM stood at 100%. Moreover, the negative logarithm of the Ki (pKi) in series [4] was under 6.30. For the same compound, the remaining at 0.25 h, 2 µM in series [5] stood at 100%. Also, in series [7], the remaining at 1 h, 2 µM came out at 85%.
Regarding `Nc1nc(N2CCN3C[C@@H](COc4cccc(F)c4)CC[C@H]3C2)nc2nc(-c3ccco3)nn12` (racemic), in series [3], the Ki is 0.2 nM (antagonist). For the same compound, in series [6], the remaining at 0.5 h, 2 µM is 36%. In series [4], this compound showed a pKi of 5.48. In addition, the remaining at 0.25 h, 2 µM in series [5] was 57%. Besides, in series [7], the remaining at 1 h, 2 µM came out at 12%.
For `Nc1cc(N2CCN3C[C@@H](CO)CC[C@H]3C2)nc2nc(-c3ccco3)nn12` (racemic) the same measures were 230 nM (antagonist), 81%, under 6.30, 97% and 51%.
`Nc1cc(N2CCN3C[C@@H](COc4ccccc4)CC[C@H]3C2)nc2nc(-c3ccco3)nn12` (racemic): the Ki in series [3] is on record as 45 nM (antagonist). The compound further gave a pKi in series [4] of under 6.30.
For `Nc1cc(N2CCN3CCCCC3C2)nc2nc(-c3ccco3)nn12` (racemic) the same measures were 38 nM (antagonist) and under 6.30.
The like results for `Nc1nc(N2CCN3[C@@H](COc4ccccc4)CCC[C@H]3C2)nc2nc(-c3ccco3)nn12` (racemic) were, in that order, 13 nM (antagonist) and under 6.30.
For `Nc1nc(N2CCN3C[C@H](CO)CC[C@H]3C2)cc2nc(-c3ccco3)nn12` (racemic) the same measures were 240 nM (antagonist) and under 6.00.
In the case of `Nc1nc(N2CCN3C[C@@H](CO)CC[C@H]3C2)nc2nc(-c3ccco3)nn12` (racemic), the Ki in series [3] is 45 nM (antagonist); in series [4], 660 nM (antagonist). The compound also displayed an Activity in series [8] of over 50%. Also, the remaining at 0.5 h, 2 µM in series [6] is 100%. Besides, the remaining at 0.25 h, 2 µM in series [5] came to 100%. In addition, the remaining at 1 h, 2 µM in series [7] was 100%.
Turning to `Nc1cc(N2CCN3C[C@H](CO)CC[C@H]3C2)nc2nc(-c3ccco3)nn12` (racemic), the Ki in series [3] is 860 nM (antagonist). Also, the pKi in series [4] is under 6.00.
For `Nc1cc(N2CCN3[C@@H](CO)CCC[C@H]3C2)nc2nc(-c3ccco3)nn12` (racemic) the same measures were 610 nM (antagonist) and under 6.30.
The like results for `COc1ccc(OC[C@@H]2CC[C@H]3CN(c4nc(N)n5nc(-c6ccco6)nc5n4)CCN3C2)cc1` (racemic) were, in that order, 70 nM (antagonist) and under 6.30.
As to `NC[C@H]1CC[C@H]2CN(c3nc(N)n4nc(-c5ccco5)nc4n3)CCN2C1` (racemic), the Ki in series [3] is on record as 16 nM (antagonist). The same compound gave a pKi in series [4] of under 6.30.
Take `Nc1nc(N2CCN3CCCCC3C2)nc2nc(-c3ccco3)nn12` (racemic): the Ki in series [3] is 12 nM (antagonist); in series [4], 860 nM (antagonist).

The record behind these values is ChEMBL document CHEMBL1149249 (J Med Chem, 2004).
